ChEMBL document CHEMBL4715736, “Identification of anticancer agents based on the thieno[2,3-b]pyridine and 1H-pyrazole molecular scaffolds” (2016)

Columns and labels:
Assay type in all cases: functional
CCRF-CEM [1] = test: Growth inhibition of human CCRF-CEM cells assessed as cell growth at 0.01 uM incubated for 48 hrs by sulforhodamine B assay relative to control; conditions: read-out: Activity
Procedure, shortened: (§1)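 NCI Developmental Therapeutics Program NCI60 panel. Compounds that were active in the 10 µM one-dose screen went on to dose–response testing. Growth at each concentration is expressed relative to untreated control (100%). GI50 (concentration giving 50% of maximal inhibition of proliferation) and TGI (concentration giving total growth inhibition) were derived from the curves.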

A549 [2] = test: Growth inhibition of human A549/ATCC cells assessed as cell growth at 0.01 uM incubated for 48 hrs by sulforhodamine B assay relative to control; conditions: read-out: Activity; procedure, shortened: as §1
HT-29 = test: Growth inhibition of human HT-29 cells assessed as cell growth at 0.01 uM incubated for 48 hrs by sulforhodamine B assay relative to control; conditions: read-out: Activity
SF-268 [3] = test: Growth inhibition of human SF-268 cells assessed as cell growth at 0.01 uM incubated for 48 hrs by sulforhodamine B assay relative to control; conditions: read-out: Activity
SK-MEL-28 = test: Growth inhibition of human SK-MEL-28 cells assessed as cell growth at 0.01 uM incubated for 48 hrs by sulforhodamine B assay relative to control; conditions: read-out: Activity
MDA-MB-231 [4] = test: Growth inhibition of human MDA-MB-231 cells assessed as cell growth at 0.01 uM incubated for 48 hrs by sulforhodamine B assay relative to control; conditions: read-out: Activity
T47D [5] = test: Growth inhibition of human T47D cells assessed as cell growth at 0.01 uM incubated for 48 hrs by sulforhodamine B assay relative to control; conditions: read-out: Activity
CCRF-CEM [6] = test: Growth inhibition of human CCRF-CEM cells assessed as cell growth at 0.1 uM incubated for 48 hrs by sulforhodamine B assay relative to control; conditions: read-out: Activity; procedure, shortened: as §1
HCT-116 = test: Growth inhibition of human HCT-116 cells assessed as cell growth at 0.1 uM incubated for 48 hrs by sulforhodamine B assay relative to control; conditions: read-out: Activity
HCT-15 = test: Growth inhibition of human HCT-15 cells assessed as cell growth at 0.1 uM incubated for 48 hrs by sulforhodamine B assay relative to control; conditions: read-out: Activity
SNB-75 = test: Growth inhibition of human SNB-75 cells assessed as cell growth at 0.1 uM incubated for 48 hrs by sulforhodamine B assay relative to control; conditions: read-out: Activity
Malme-3M [7] = test: Growth inhibition of human Malme-3M cells assessed as cell growth at 0.1 uM incubated for 48 hrs by sulforhodamine B assay relative to control; conditions: read-out: Activity
UACC-257 = test: Growth inhibition of human UACC-257 cells assessed as cell growth at 0.1 uM incubated for 48 hrs by sulforhodamine B assay relative to control; conditions: read-out: Activity
OVCAR-8 = test: Growth inhibition of human OVCAR-8 cells assessed as cell growth at 0.1 uM incubated for 48 hrs by sulforhodamine B assay relative to control; conditions: read-out: Activity
A498 = test: Growth inhibition of human A498 cells assessed as cell growth at 0.1 uM incubated for 48 hrs by sulforhodamine B assay relative to control; conditions: read-out: Activity; procedure, shortened: as §1
RXF 393 [8] = test: Growth inhibition of human RXF 393 cells assessed as cell growth at 0.1 uM incubated for 48 hrs by sulforhodamine B assay relative to control; conditions: read-out: Activity
TK-10 = test: Growth inhibition of human TK-10 cells assessed as cell growth at 0.1 uM incubated for 48 hrs by sulforhodamine B assay relative to control; conditions: read-out: Activity
SF-539 = test: Growth inhibition of human SF-539 cells assessed as cell growth at 1 uM incubated for 48 hrs by sulforhodamine B assay relative to control; conditions: read-out: Activity
U-251 = test: Growth inhibition of human U-251 cells assessed as cell growth at 1 uM incubated for 48 hrs by sulforhodamine B assay relative to control; conditions: read-out: Activity
Malme-3M [9] = test: Growth inhibition of human Malme-3M cells assessed as cell growth at 1 uM incubated for 48 hrs by sulforhodamine B assay relative to control; conditions: read-out: Activity
NCI/ADR-RES = test: Growth inhibition of human NCI/ADR-RES cells assessed as cell growth at 1 uM incubated for 48 hrs by sulforhodamine B assay relative to control; conditions: read-out: Activity
MDA-MB-231 [10] = test: Growth inhibition of human MDA-MB-231 cells assessed as cell growth at 1 uM incubated for 48 hrs by sulforhodamine B assay relative to control; conditions: read-out: Activity
MDA-MB-468 = test: Growth inhibition of human MDA-MB-468 cells assessed as cell growth at 1 uM incubated for 48 hrs by sulforhodamine B assay relative to control; conditions: read-out: Activity
HOP-62 = test: Growth inhibition of human HOP-62 cells assessed as cell growth at 100 uM incubated for 48 hrs by sulforhodamine B assay relative to control; conditions: read-out: Activity
OVCAR-4 = test: Growth inhibition of human OVCAR-4 cells assessed as cell growth at 100 uM incubated for 48 hrs by sulforhodamine B assay relative to control; conditions: read-out: Activity
786-0 = test: Growth inhibition of human 786-0 cells assessed as cell growth at 100 uM incubated for 48 hrs by sulforhodamine B assay relative to control; conditions: read-out: Activity
CAKI-1 [11] = test: Growth inhibition of human CAKI-1 cells assessed as cell growth at 100 uM incubated for 48 hrs by sulforhodamine B assay relative to control; conditions: read-out: Activity; procedure, shortened: as §1
RXF 393 [12] = test: Growth inhibition of human RXF 393 cells assessed as cell growth at 100 uM incubated for 48 hrs by sulforhodamine B assay relative to control; conditions: read-out: Activity
A549 [13] = test: Growth inhibition of human A549/ATCC cells incubated for 48 hrs by sulforhodamine B assay; conditions: for CC50: read-out: LC50 (the source's name); procedure, shortened: as §1
HCC 2998 = test: Growth inhibition of human HCC 2998 cells incubated for 48 hrs by sulforhodamine B assay; conditions: for CC50: read-out: LC50 (the source's name)
SF-268 [14] = test: Growth inhibition of human SF-268 cells incubated for 48 hrs by sulforhodamine B assay
Procedure, shortened: (§2)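 NCI DTP 60-line human tumour panel. Dose-response curves were run only for ligands active in the initial 10 µM screen. GI50 (concentration giving 50% of maximal inhibition of proliferation) and TGI (concentration giving total growth inhibition) were derived from these curves.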

Malme-3M [15] = test: Growth inhibition of human Malme-3M cells incubated for 48 hrs by sulforhodamine B assay
Procedure, shortened: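 NCI60 panel at the NCI Developmental Therapeutics Program. Only compounds active in the 10 µM screen went to dose-response testing. GI50, the concentration giving 50% of maximal inhibition of proliferation, and TGI, the concentration giving total growth inhibition, were derived from the dose-response curves.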

CAKI-1 [16] = test: Growth inhibition of human CAKI-1 cells incubated for 48 hrs by sulforhodamine B assay; conditions: for CC50: read-out: LC50 (the source's name); procedure, shortened: as §1
RXF 393 [17] = test: Growth inhibition of human RXF 393 cells incubated for 48 hrs by sulforhodamine B assay; conditions: for CC50: read-out: LC50 (the source's name); procedure, shortened: as §2
T47D [18] = test: Growth inhibition of human T47D cells incubated for 48 hrs by sulforhodamine B assay; conditions: for CC50: read-out: LC50 (the source's name); procedure, shortened: as §2

Structure (SMILES): Cc1ccc(NC(=O)c2sc3nc4c(cc3c2N)C(=O)CCC4)cc1C
- growth at 0.01 µM (CCRF-CEM [1]): 94%
- growth at 0.01 µM (A549 [2]): 100%
- growth at 0.01 µM (HT-29): 106%
- growth at 0.01 µM (SF-268 [3]): 95%
- growth at 0.01 µM (SK-MEL-28): 99%
- growth at 0.01 µM (MDA-MB-231 [4]): 98%
- growth at 0.01 µM (T47D [5]): 98%
- growth at 0.1 µM (CCRF-CEM [6]): 97%
- growth at 0.1 µM (HCT-116): 90%
- growth at 0.1 µM (HCT-15): 90%
- growth at 0.1 µM (SNB-75): 70%
- growth at 0.1 µM (Malme-3M [7]): 86%
- growth at 0.1 µM (UACC-257): 92%
- growth at 0.1 µM (OVCAR-8): 100%
- growth at 0.1 µM (A498): 78%
- growth at 0.1 µM (RXF 393 [8]): 82%
- growth at 0.1 µM (TK-10): 85%
- growth at 1 µM (SF-539): 21%
- growth at 1 µM (U-251): 42%
- growth at 1 µM (Malme-3M [9]): 24%
- growth at 1 µM (NCI/ADR-RES): 39%
- growth at 1 µM (MDA-MB-231 [10]): 56%
- growth at 1 µM (MDA-MB-468): -9%
- growth at 100 µM (HOP-62): 28%
- growth at 100 µM (OVCAR-4): 18%
- growth at 100 µM (786-0): 20%
- growth at 100 µM (CAKI-1 [11]): 22%
- growth at 100 µM (RXF 393 [12]): 14%
- GI50 (A549 [13]): 0.673 µM
- TGI (A549 [13]): > 100 µM
- CC50 (A549 [13]): > 100 µM
- GI50 (HCC 2998): 1.4 µM
- TGI (HCC 2998): > 100 µM
- CC50 (HCC 2998): > 100 µM
- GI50 (SF-268 [14]): 3.07 µM
- LC50 (concentration killing 50% of cells) (SF-268 [14]): > 100 µM
- TGI (SF-268 [14]): > 100 µM
- LC50 (Malme-3M [15]): > 100 µM
- TGI (Malme-3M [15]): > 100 µM
- TGI (CAKI-1 [16]): > 100 µM
- CC50 (CAKI-1 [16]): > 100 µM
- GI50 (RXF 393 [17]): 0.222 µM
- CC50 (RXF 393 [17]): > 100 µM
- GI50 (T47D [18]): 0.444 µM
- TGI (T47D [18]): ≥ 100 µM
- CC50 (T47D [18]): > 100 µM

Structure (SMILES): Nc1c(C(=O)Nc2ccccc2)sc2nc3c(cc12)CN(Cc1ccccc1)CC3
- growth at 0.01 µM (CCRF-CEM [1]): 96%
- growth at 0.01 µM (A549 [2]): 98%
- growth at 0.01 µM (HT-29): 104%
- growth at 0.01 µM (SF-268 [3]): 91%
- growth at 0.01 µM (SK-MEL-28): 100%
- growth at 0.01 µM (MDA-MB-231 [4]): 101%
- growth at 0.01 µM (T47D [5]): 99%
- growth at 0.1 µM (CCRF-CEM [6]): 96%
- growth at 0.1 µM (HCT-116): 92%
- growth at 0.1 µM (HCT-15): 97%
- growth at 0.1 µM (SNB-75): 83%
- growth at 0.1 µM (Malme-3M [7]): 88%
- growth at 0.1 µM (UACC-257): 95%
- growth at 0.1 µM (OVCAR-8): 101%
- growth at 0.1 µM (A498): 82%
- growth at 0.1 µM (RXF 393 [8]): 94%
- growth at 0.1 µM (TK-10): 96%
- growth at 1 µM (SF-539): 83%
- growth at 1 µM (U-251): 101%
- growth at 1 µM (Malme-3M [9]): 87%
- growth at 1 µM (NCI/ADR-RES): 98%
- growth at 1 µM (MDA-MB-231 [10]): 92%
- growth at 1 µM (MDA-MB-468): 87%
- growth at 100 µM (HOP-62): -24%
- growth at 100 µM (OVCAR-4): -19%
- growth at 100 µM (786-0): 22%
- growth at 100 µM (CAKI-1 [11]): 36%
- growth at 100 µM (RXF 393 [12]): -5%
- GI50 (A549 [13]): 13.9 µM
- TGI (A549 [13]): > 100 µM
- CC50 (A549 [13]): > 100 µM
- GI50 (HCC 2998): 76.1 µM
- TGI (HCC 2998): > 100 µM
- CC50 (HCC 2998): > 100 µM
- GI50 (SF-268 [14]): 5.62 µM
- LC50 (concentration killing 50% of cells) (SF-268 [14]): > 100 µM
- TGI (SF-268 [14]): > 100 µM
- GI50 (Malme-3M [15]): 3.8 µM
- LC50 (Malme-3M [15]): > 100 µM
- TGI (Malme-3M [15]): > 100 µM
- GI50 (CAKI-1 [16]): 19.7 µM
- TGI (CAKI-1 [16]): > 100 µM
- CC50 (CAKI-1 [16]): > 100 µM
- GI50 (RXF 393 [17]): 3.15 µM
- TGI (RXF 393 [17]): 54.2 µM
- CC50 (RXF 393 [17]): > 100 µM
- GI50 (T47D [18]): 16.2 µM
- TGI (T47D [18]): > 100 µM
- CC50 (T47D [18]): > 100 µM
